Reference: ChEMBL document CHEMBL1255494, “In vivo comparison of the pharmacodynamic targets for echinocandin drugs against Candida species” (Antimicrob Agents Chemother, 2010)
In brackets after ≈: the same amount, converted by molar mass. *1 amine or outer side, *2 acyl side, *3 side chain or, on linkers, in order; H or OH if unused. Where a SMILES comes first, the peptide text is derived from it. Bridges are numbered along the chain shown (N, C = ends). [ ]: non-standard residue; d: D form. The star is where a group is joined. hTyr(3S-OH,4S-OH,3'-OSO3H) = N[C@H](C(=O)O)[C@H](O)[C@@H](O)c1ccc(O)c(OS(=O)(=O)O)c1; pTerphenylCO(4''-OnC5H11) = CCCCCOc1ccc(-c2ccc(-c3ccc(C(=O)*)cc3)cc2)cc1; Orn(4R-OH,5R-OH) = O=C([C@H](C[C@@H](O)[C@@H](O)N[*:3])N[*:1])[*:2]; hTyr(3S-OH,4S-OH) = N[C@H](C(=O)O)[C@H](O)[C@@H](O)c1ccc(O)cc1; Pro(3S-OH,4S-Me) = C[C@H]1CN[C@H](C(=O)O)[C@H]1O; X1 = CCCCCOc1ccc(-c2cc(-c3ccc(C(=O)*)cc3)no2)cc1; Gln(3R-OH) = NC(=O)C[C@@H](O)[C@H](N)C(=O)O; Hyp = O=C(O)[C@@H]1C[C@@H](O)CN1

Columns and labels:
Candida albicans [1] = assay: Antifungal activity against Candida albicans 98-234 after 24 hrs; format: functional; conditions: 98-234, 24 h
Outline: (§1)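 MICs by CLSI M27-A3 broth dilution in RPMI 1640, inoculum 0.5 × 10³ to 2.5 × 10³ cells/ml, 35°C. Read visually at 24 h as the lowest concentration giving ≥50% growth reduction versus control. Run on three occasions in duplicate and reported as the mean. C. krusei ATCC 6258 and C. parapsilosis ATCC 22019 served as QC strains.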

Mus musculus [2] = assay: Cmax in Candida albicans infected neutropenic ICR Swiss mouse at 5 mg/kg, ip; format: ADME, organism-based; parameters: dose 5 mg/kg, route intraperitoneal; conditions: in vivo
Outline: (§2)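 Neutropenic female ICR Swiss mice (cyclophosphamide sc at 150 mg/kg on day −4, 100 mg/kg on day −1 and day +2) infected iv via tail vein with Candida; single ip doses of 5, 20 or 80 mg/kg. Serum drawn from 3 mice per time point at eight time points and assayed by microbiologic assay (C. albicans K1) or […]. Noncompartmental analysis; AUC by trapezoidal rule.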

Candida parapsilosis [3] = assay: Antifungal activity against Candida parapsilosis 20423.072 after 24 hrs; format: functional; conditions: Lodderomyces parapsilosis, 20423.072, 24 h; outline: as §1
[4] = Ratio of fAUC (0 to 24 hrs) in Candida glabrata infected neutropenic ICR Swiss mouse to MIC for Candida glabrata at static dose after 24 hrs; format: functional
Candida parapsilosis [5] = assay: Antifungal activity against Candida parapsilosis 20519.069 after 24 hrs; format: functional; conditions: Lodderomyces parapsilosis, 20519.069, 24 h; outline: as §1
Mus musculus [6] = assay: Cmax in Candida albicans infected neutropenic ICR Swiss mouse at 80 mg/kg, ip; format: ADME, organism-based; parameters: dose 80 mg/kg, route intraperitoneal; conditions: in vivo; outline: as §2
Nakaseomyces glabratus [7] = assay: Antifungal activity against Candida glabrata 5376 after 24 hrs; format: functional; conditions: Nakaseomyces glabratus, 5376, 24 h
Outline: (§3)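 Broth microdilution per CLSI M27-A3 in RPMI 1640; inoculum 0.5 × 10³ to 2.5 × 10³ cells/ml, 35°C. […] Three separate occasions in duplicate, mean reported; C. krusei ATCC 6258 and C. parapsilosis ATCC 22019 as daily QC.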

Candida parapsilosis [8] = assay: Antifungal activity against Candida parapsilosis 20557.012 after 24 hrs; format: functional; conditions: Lodderomyces parapsilosis, 20557.012, 24 h; outline: as §1
[9] = AUC (0 to 24 hrs) in Candida albicans infected neutropenic ICR Swiss mouse at 80 mg/kg, ip; format: ADME, organism-based; parameters: time < 24 hr, dose 80 mg/kg, route intraperitoneal; conditions: plasma; outline: as §2
Candida parapsilosis [10] = assay: Antifungal activity against Candida parapsilosis infected in ICR Swiss mouse; format: functional; conditions: for ED50: Lodderomyces parapsilosis
Outline: (§4)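 Female ICR Swiss mice, neutropenic via cyclophosphamide s.c. (150 mg/kg day −4, 100 mg/kg day −1 and day +2), infected by tail-vein injection of clinical isolates 2 h before therapy. Intraperitoneal dosing every 24 h for 4 days, 4–6 dose levels from 0.078 to 160 mg/kg, 3 mice per regimen. Kidney CFU counted at 96 h. Sigmoid dose-effect fit gives static dose and 1 log kill dose relative to burden at start of therapy.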

Candida albicans [11] = assay: Antifungal activity against Candida albicans 570 after 24 hrs; format: functional; conditions: Candida albicans, 570, 24 h; outline: as §1
Candida metapsilosis = assay: Antifungal activity against Candida metapsilosis 20463.02 after 24 hrs; format: functional; conditions: Lodderomyces metapsilosis, 20463.02, 24 h; outline: as §1
[12] = Ratio of fAUC (0 to 24 hrs) in Candida parapsilosis infected neutropenic ICR Swiss mouse to MIC for Candida parapsilosis at 1 log kill dose after 24 hrs; format: functional
Mus musculus [13] = assay: Cmax in Candida albicans infected neutropenic ICR Swiss mouse at 20 mg/kg, ip; format: ADME, organism-based; parameters: dose 20 mg/kg, route intraperitoneal; conditions: in vivo; outline: as §2
Nakaseomyces glabratus [14] = assay: Antifungal activity against Candida glabrata 37661 after 24 hrs; format: functional; conditions: Nakaseomyces glabratus, 37661, 24 h; outline: as §1
Nakaseomyces glabratus [15] = assay: Antifungal activity against Candida glabrata 35315 after 24 hrs; format: functional; conditions: Nakaseomyces glabratus, 35315, 24 h; outline: as §1
Candida albicans [16] = assay: Antifungal activity against Candida albicans infected in ICR Swiss mouse; format: functional; conditions: for ED50: Candida albicans; outline: as §4
Candida albicans [17] = assay: Fungistatic activity against Candida albicans infected in neutropenic ICR Swiss mouse after 24 hrs; format: functional; outline: as §4
[18] = AUC (0 to 24 hrs) in Candida albicans infected neutropenic ICR Swiss mouse at 5 mg/kg, ip; format: ADME, organism-based; parameters: time < 24 hr, dose 5 mg/kg, route intraperitoneal; conditions: plasma; outline: as §2
Candida albicans [19] = assay: Antifungal activity against Candida albicans 580 after 24 hrs; format: functional; conditions: Candida albicans, 580, 24 h; outline: as §3
[20] = Ratio of fAUC (0 to 24 hrs) in Candida glabrata infected neutropenic ICR Swiss mouse to MIC for Candida glabrata at 1 log kill dose after 24 hrs; format: functional

Compound | MIC (Candida parapsilosis [3]) [mg/L] | Ratio [4] | MIC (Candida parapsilosis [5]) [mg/L] | MIC (Nakaseomyces glabratus [7]) [mg/L] | MIC (Candida parapsilosis [8]) [mg/L] | AUC(0-t) at 24 h [9] [µg·h/mL] | Emax (Candida parapsilosis [10]) [log10 CFU/kidneys] | ED50 (Candida parapsilosis [10]) [mg/kg] | MIC (Candida albicans [11]) [mg/L] | MIC (Candida metapsilosis) [mg/L] | Ratio [12] | MIC (Nakaseomyces glabratus [14]) [mg/L] | MIC (Nakaseomyces glabratus [15]) [mg/L] | Emax (Candida albicans [16]) [log10 CFU/kidneys] | ED50 (Candida albicans [16]) [mg/kg] | Activity (Candida albicans [17]) [mg/kg] | AUC(0-t) at 24 h [18] [µg·h/mL] | MIC (Candida albicans [19]) [mg/L] | Ratio [20] | also measured
CCCCCOc1ccc(-c2ccc(-c3ccc(C(=O)N[C@H]4C[C@@H](O)[C@@H](O)NC(=O)[C@@H]5[C@@H](O)[C@@H](C)CN5C(=O)[C@H]([C@@H](C)O)NC(=O)[C@H]([C@H](O)[C@@H](O)c5ccc(O)cc5)NC(=O)[C@@H]5C[C@@H](O)CN5C(=O)[C@H]([C@@H](C)O)NC4=O)cc3)cc2)cc1 [ANIDULAFUNGIN] ({pTerphenylCO(4''-OnC5H11)}-[Orn(4R-OH,5R-OH)]T[Hyp][hTyr(3S-OH,4S-OH)]T[Pro(3S-OH,4S-Me)]; lactam 1-C) | 1 (≈ 0.877 µM) | 13.7 | 4 (≈ 3.51 µM) | 0.03 (≈ 0.0263 µM) | 0.5 (≈ 0.438 µM) | 1980 | 5.8 | 7.2 | 0.03 (≈ 0.0263 µM) | 0.25 (≈ 0.219 µM) | 22 | 2 (≈ 1.75 µM) | 0.25 (≈ 0.219 µM) | 6.9 | 26.1 | 2.32 | 96 | 0.015 (≈ 0.0132 µM) | 32 | MIC (Candida albicans [1]): 0.015 mg/L (≈ 0.0132 µM); Cmax (Mus musculus [2]): 4.3 µg/mL; Cmax (Mus musculus [6]): 60 µg/mL; Cmax (Mus musculus [13]): 24 µg/mL
CCCCCOc1ccc(-c2cc(-c3ccc(C(=O)N[C@H]4C[C@@H](O)[C@@H](O)NC(=O)[C@@H]5[C@@H](O)[C@@H](C)CN5C(=O)[C@H]([C@H](O)CC(N)=O)NC(=O)[C@H]([C@H](O)[C@@H](O)c5ccc(O)c(OS(=O)(=O)O)c5)NC(=O)[C@@H]5C[C@@H](O)CN5C(=O)[C@H]([C@@H](C)O)NC4=O)cc3)no2)cc1 [MICAFUNGIN] (X1-[Orn(4R-OH,5R-OH)]T[Hyp][hTyr(3S-OH,4S-OH,3'-OSO3H)][Gln(3R-OH)][Pro(3S-OH,4S-Me)]; lactam 1-C) | 0.25 (≈ 0.197 µM) | 3.9 | 1 (≈ 0.787 µM) | 0.008 (≈ 0.0063 µM) | 0.25 (≈ 0.197 µM) | 1400 | 4.8 | 2.6 | 0.02 (≈ 0.0157 µM) | 0.12 (≈ 0.0945 µM) | 7.73 | 0.25 (≈ 0.197 µM) | 0.06 (≈ 0.0472 µM) | 7.2 | 18.9 | 2.79 | 138 | 0.008 (≈ 0.0063 µM) | 9.45 | –
